Molecules are shown by their SMILES. Values after ≈ are worked out from the molar mass of the structure shown. Active and inactive are the calls of the source. The rule behind the calls is not given here.

Experimental findings from ChEMBL document CHEMBL1806465, “Synthesis and biological evaluation of 4-nitro-substituted 1,3-diaryltriazenes as a novel class of potent antitumor agents” (Eur J Med Chem, 2011) are described below.

One data set relates to HeLa. The data set is described as follows: Cytotoxicity against human HeLa cells after 72 hrs by MTT assay. It is filed as functional, cell-based.
Data set [1] in a line: Solubility of the compound in DMSO. In kind it is physicochemical.
Data set [2] is described as follows: Solubility of the compound in water. It is filed as physicochemical. As to conditions: buffer.
In another data set the test system is L1210. The data set is described as follows: Cytotoxicity against mouse L1210 cells at 32 uM. In kind it is functional.
Data set [3] in a line: Stability of the compound in DMSO after 26.25 hrs by LC/MS/MS analysis in presence of 10% FBS. In kind it is physicochemical. As to conditions: cattle; for remaining at 26.25 h: DMSO with 10% FBS, read-out: Stability; for Stability: 26.25 h.
In a further data set the test system is Nucleic Acid. Briefly: Binding affinity to calf thymus DNA assessed as change in melting temperature at compound to DNA ratio of 0.3. As to conditions: Bos taurus. In kind it is nucleic-acid assay. The gist of the method:
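ct-DNA sonicated, filtered, in Na-cacodylate buffer pH 7, I = 0.05 mol dm-3, 2 x 10^-5 mol dm-3 (as phosphate, ε260 = 6600); compound/DNA ratio 0.3. Absorbance at 260 nm followed versus temperature, compound absorbance subtracted, curves normalized. Tm taken from first-derivative maximum, confirmed by tangent method; ΔTm = Tm(complex) − Tm(free DNA), mean of ≥2 runs, error ±0.5 °C.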

What is called solubility is the dissolved amount per volume that the medium holds. A higher solubility goes with much dissolved substance. Take `Fc1ccc(/N=N/Nc2ccc(F)c(F)c2)cc1F`: the result with HeLa was inactive. In data set [1], this compound gave a solubility of 186 µM (≈ 50 µg/mL).

As to `COc1cc(/C=C/C(=O)N(/N=N/c2ccc(Cl)c(C(F)(F)F)c2)c2ccc(Cl)c(C(F)(F)F)c2)ccc1OC(C)=O`, the outcome in the data set with HeLa was inactive. The compound also had a solubility in data set [1] of 16.8 µM (≈ 10.4 µg/mL).

Broadly, the IC50 is the concentration needed to halve the response being measured. A higher IC50 goes with lower potency. `O=C(c1cccc(C(F)(F)F)c1)N(/N=N/c1ccc([N+](=O)[O-])cc1C(F)(F)F)c1ccc([N+](=O)[O-])cc1C(F)(F)F`: the IC50 with HeLa is 0.75 µM.

In the data set with HeLa, `O=C(c1ccccc1F)N(/N=N/c1ccc([N+](=O)[O-])cc1C(F)(F)F)c1ccc([N+](=O)[O-])cc1C(F)(F)F` showed an IC50 of 0.8 µM.

`O=[N+]([O-])c1ccc(/N=N/Nc2ccc([N+](=O)[O-])cc2F)c(F)c1`: the solubility result in data set [2] is reported as “Insoluble”.

In the data set with HeLa, `O=C(c1cccc(F)c1)N(/N=N/c1ccc([N+](=O)[O-])cc1Cl)c1ccc([N+](=O)[O-])cc1Cl` showed an IC50 of 2.5 µM.

Consider `Clc1cc(Cl)c(/N=N/Nc2cc(Cl)c(Cl)cc2Cl)cc1Cl`, for which, in the data set on HeLa, the outcome was inactive. In addition, the solubility in data set [1] was 41.3 µM (≈ 16.7 µg/mL).

`O=C(Cc1ccccc1)N(/N=N/c1ccc([N+](=O)[O-])cc1Cl)c1ccc([N+](=O)[O-])cc1Cl`: in the data set on HeLa, half-maximal inhibition (IC50) required 0.53 µM.

For the compound `CC(=O)NCC(=O)O.N=C(N)c1ccc(/N=N/Nc2ccc(C(=N)N)cc2)cc1` [DIMINAZEN ACETURATE], the IC50 in the data set with HeLa was 183 µM. The same compound yielded an Activity in the data set on L1210 of 50%.

Turning to `Clc1ccc(Cl)c(/N=N/Nc2cc(Cl)ccc2Cl)c1`, in the data set with HeLa, the outcome was inactive. This compound had a solubility in data set [1] of 37.3 µM (≈ 12.5 µg/mL).

The compound `O=C(c1cccc(F)c1)N(/N=N/c1ccc([N+](=O)[O-])cc1C(F)(F)F)c1ccc([N+](=O)[O-])cc1C(F)(F)F` showed an IC50 in the data set with HeLa of 0.88 µM.

In the case of `COC(=O)N(/N=N/c1ccc([N+](=O)[O-])cc1Cl)c1ccc([N+](=O)[O-])cc1Cl`, the IC50 in the data set with HeLa came to 0.98 µM.

Regarding `O=C(c1ccccc1C(F)(F)F)N(/N=N/c1ccc([N+](=O)[O-])cc1Br)c1ccc([N+](=O)[O-])cc1Br`, 13.3 µM corresponded to half-maximal inhibition in the data set on HeLa (IC50).

In the data set with HeLa, `CC(=O)Oc1ccc(/C=C/C(=O)N(/N=N/c2ccc(Cl)c(C(F)(F)F)c2)c2ccc(Cl)c(C(F)(F)F)c2)cc1OC(C)=O` came in with an IC50 of 43 µM.

Regarding `FC(F)(F)c1cc(Cl)ccc1/N=N/Nc1ccc(Cl)cc1C(F)(F)F`, in the data set on HeLa, the result was inactive. In addition, the concentration in solution in data set [1] (solubility) came to 62.2 µM (≈ 25 µg/mL).

For the compound `O=C(c1ccccc1)N(/N=N/c1ccc([N+](=O)[O-])cc1Cl)c1ccc([N+](=O)[O-])cc1Cl`, the remaining at 26.25 h in data set [3] was determined as 9%. Moreover, the IC50 in the data set with HeLa is 0.59 µM.

Turning to `O=C(c1cccc(C(F)(F)F)c1)N(/N=N/c1ccc([N+](=O)[O-])cc1Br)c1ccc([N+](=O)[O-])cc1Br`, the IC50 in the data set on HeLa was found to be 1.12 µM.

On to `CC(=O)OCC(=O)N(/N=N/c1ccc([N+](=O)[O-])cc1Br)c1ccc([N+](=O)[O-])cc1Br`, for which 0.49 µM corresponded to half-maximal inhibition with HeLa (IC50).

Take `O=[N+]([O-])c1ccc(N=NNc2ccc([N+](=O)[O-])cc2)cc1`: in data set [1], the solubility was 43.5 µM (≈ 12.5 µg/mL).

On to `O=C(c1ccccc1C(F)(F)F)N(/N=N/c1ccc([N+](=O)[O-])cc1Cl)c1ccc([N+](=O)[O-])cc1Cl`, for which the IC50 in the data set with HeLa worked out at 10.6 µM.

The compound `O=C(c1ccccc1C(F)(F)F)N(/N=N/c1ccc([N+](=O)[O-])cc1C(F)(F)F)c1ccc([N+](=O)[O-])cc1C(F)(F)F` displayed an IC50 in the data set on HeLa of 5.35 µM.

As to `COc1ccc(/C=C/C(=O)N(/N=N/c2cc(C(F)(F)F)ccc2Cl)c2cc(C(F)(F)F)ccc2Cl)cc1OC`, the result in the data set on HeLa was inactive. The same compound returned a solubility in data set [1] of 28.1 µM (≈ 16.6 µg/mL).

Compound `CCOC(=O)CC(=O)N(/N=N/c1ccc([N+](=O)[O-])cc1C(F)(F)F)c1ccc([N+](=O)[O-])cc1C(F)(F)F` came in with an IC50 with HeLa of 0.3 µM.

As to `O=C(c1ccc(C(F)(F)F)cc1)N(/N=N/c1ccc([N+](=O)[O-])cc1Cl)c1ccc([N+](=O)[O-])cc1Cl`, the IC50 with HeLa is 1.06 µM.

As for `O=C(c1cccc(C(F)(F)F)c1)N(/N=N/c1ccc([N+](=O)[O-])cc1Cl)c1ccc([N+](=O)[O-])cc1Cl`, 1.18 µM corresponded to half-maximal inhibition with HeLa (IC50).

Turning to `COc1cc(/C=C/C(=O)N(/N=N/c2cc(C(F)(F)F)ccc2Cl)c2cc(C(F)(F)F)ccc2Cl)ccc1OC(C)=O`, the outcome in the data set on HeLa was inactive. Also, the concentration in solution in data set [1] (solubility) came to 40.3 µM (≈ 25 µg/mL).

In the data set with HeLa, `O=C(CCl)N(/N=N/c1ccc([N+](=O)[O-])cc1C(F)(F)F)c1ccc([N+](=O)[O-])cc1C(F)(F)F` registered an IC50 of 0.8 µM.

Turning to `O=C(c1ccc(F)cc1)N(/N=N/c1ccc([N+](=O)[O-])cc1Br)c1ccc([N+](=O)[O-])cc1Br`, the IC50 with HeLa came out at 0.58 µM. This IC50 and that of the compound before are within 1.5-fold of each other.

For the compound `O=C(c1ccccc1F)N(/N=N/c1ccc([N+](=O)[O-])cc1Cl)c1ccc([N+](=O)[O-])cc1Cl`, half-maximal inhibition in the data set on HeLa (IC50) required 2.35 µM. Against the preceding compound, the IC50 is about 4.1-fold higher.

Take `O=[N+]([O-])c1ccc(/N=N/Nc2ccc([N+](=O)[O-])cc2C(F)(F)F)c(C(F)(F)F)c1`: the solubility entry in data set [2] was “Insoluble”. Moreover, in data set [3], the Stability result was “Stable”.

With `CC(=O)N(/N=N/c1ccc([N+](=O)[O-])cc1C(F)(F)F)c1ccc([N+](=O)[O-])cc1C(F)(F)F`, the remaining at 26.25 h in data set [3] is 51%.

With `O=C(c1ccccc1)N(/N=N/c1ccc([N+](=O)[O-])cc1C(F)(F)F)c1ccc([N+](=O)[O-])cc1C(F)(F)F`, the remaining at 26.25 h in data set [3] worked out at 63%. Also, in the data set with HeLa, the midpoint of inhibition, the IC50, lay at 0.6 µM.

As to `O=C(c1ccc(C(F)(F)F)cc1)N(/N=N/c1ccc([N+](=O)[O-])cc1C(F)(F)F)c1ccc([N+](=O)[O-])cc1C(F)(F)F`, in the data set on HeLa, half-maximal inhibition (IC50) was put at 0.69 µM.

As for `COc1cc(/C=C/C(=O)N(/N=N/c2cc(C(F)(F)F)ccc2Cl)c2cc(C(F)(F)F)ccc2Cl)cc(OC)c1`, the outcome in the data set with HeLa was inactive. The same compound gave a solubility in data set [1] of 24.1 µM (≈ 14.3 µg/mL).

Take `O=[N+]([O-])c1ccc(/N=N/Nc2ccc([N+](=O)[O-])cc2)cc1`: in the data set with HeLa, the result was inactive.

On to `CC(=O)N(/N=N/c1ccc([N+](=O)[O-])cc1)c1ccc([N+](=O)[O-])cc1`, for which, in the data set with HeLa, the IC50 was 63 µM.

For `CC(=O)Oc1ccc(/C=C/C(=O)N(/N=N/c2cccc(F)c2)c2cccc(F)c2)cc1OC(C)=O`, in the data set on HeLa, the outcome was inactive. The compound also came in with a solubility in data set [1] of 52.1 µM (≈ 25 µg/mL).

Turning to `Clc1ccc(/N=N/Nc2ccc(Cl)c(Cl)c2)cc1Cl`, in data set [1], the solubility came out at 74.6 µM (≈ 25 µg/mL).

For `CC(=O)N(/N=N/c1cccc(F)c1)c1cccc(F)c1`, the result in the data set on HeLa was inactive. In data set [1], this compound registered a solubility of 182 µM (≈ 50 µg/mL).

`O=C(c1ccccc1F)N(/N=N/c1ccc([N+](=O)[O-])cc1Br)c1ccc([N+](=O)[O-])cc1Br` gave an IC50 in the data set with HeLa of 1.2 µM.

For `COc1ccc(/C=C/C(=O)N(/N=N/c2cc(C(F)(F)F)ccc2Cl)c2cc(C(F)(F)F)ccc2Cl)c(OC)c1`, in the data set with HeLa, the result was inactive. Further, the concentration in solution in data set [1] (solubility) came to 84.4 µM (≈ 50 µg/mL).

As to `Fc1ccc(/N=N/Nc2ccc(F)cc2F)c(F)c1`, in the data set on HeLa, the outcome was inactive. The compound further yielded a solubility in data set [1] of 186 µM (≈ 50 µg/mL).

As to `CC(=O)N(/N=N/c1ccc(Cl)c(C(F)(F)F)c1)c1ccc(Cl)c(C(F)(F)F)c1`, the IC50 in the data set on HeLa came out at 50.6 µM.

As to `O=C(CCl)N(/N=N/c1ccc([N+](=O)[O-])cc1Cl)c1ccc([N+](=O)[O-])cc1Cl`, 0.55 µM corresponded to half-maximal inhibition in the data set with HeLa (IC50).

As to `O=[N+]([O-])c1ccc(/N=N/Nc2ccc([N+](=O)[O-])cc2Br)c(Br)c1`, in data set [2], the solubility result was “Insoluble”. The compound also returned an IC50 with HeLa of 0.94 µM.

`O=C(c1ccc(F)cc1)N(/N=N/c1ccc([N+](=O)[O-])cc1C(F)(F)F)c1ccc([N+](=O)[O-])cc1C(F)(F)F`: the IC50 in the data set with HeLa is 1 µM. This counts as single-digit micromolar.

As for `O=C(c1ccccc1)N(/N=N/c1ccc([N+](=O)[O-])cc1Br)c1ccc([N+](=O)[O-])cc1Br`, the midpoint of inhibition with HeLa, the IC50, lay at 1.53 µM.

On to `CC(=O)OCC(=O)N(/N=N/c1ccc([N+](=O)[O-])cc1Cl)c1ccc([N+](=O)[O-])cc1Cl`, for which, in the data set on HeLa, the IC50 is 0.35 µM.

Regarding `Fc1cccc(/N=N/Nc2cccc(F)c2)c1`, in the data set with HeLa, the result was inactive. Further, the solubility in data set [1] is 214 µM (≈ 50 µg/mL).

Turning to `O=[N+]([O-])c1ccc(/N=N/Nc2ccc([N+](=O)[O-])cc2Cl)c(Cl)c1`, the solubility result in data set [2] was “Insoluble”. Moreover, the Stability entry in data set [3] is “Stable”. The result in the data set with Nucleic Acid was inactive. The same compound came in with an IC50 in the data set on HeLa of 3.01 µM.
